Laboratory results from ChEMBL document CHEMBL1153905, “Functionalized 3-benzylidene-indolin-2-ones: inducers of NAD(P)H-quinone oxidoreductase 1 (NQO1) with antiproliferative activity” (Bioorg Med Chem, 2009).
Values belong to the molecule of their own block, whether it stands above or below them.

Tests used:
[1] = target: NAD(P)H dehydrogenase [quinone] 1 (Mus musculus) (UniProt Q64669); assay: Induction of NQO1 activity in mouse Hepa-1c1c7 cells assessed as induction ratio at 10 uM after 48 hrs by MTT assay relative to control; assay type: cell-based
Chain of NAD(P)H dehydrogenase [quinone] 1 (Mus musculus) (Q64669 whole entry): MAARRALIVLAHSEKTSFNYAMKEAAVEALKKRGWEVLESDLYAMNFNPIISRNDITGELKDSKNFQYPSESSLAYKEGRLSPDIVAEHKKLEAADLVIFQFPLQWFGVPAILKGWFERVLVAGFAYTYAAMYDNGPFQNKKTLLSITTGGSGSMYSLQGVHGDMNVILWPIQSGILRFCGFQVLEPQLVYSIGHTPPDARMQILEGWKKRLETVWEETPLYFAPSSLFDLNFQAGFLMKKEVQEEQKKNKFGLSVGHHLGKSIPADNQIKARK
Outline: (§1)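 Hepa1c1c7 cells, 10,000 per well, 24 h, were then treated 48 h (DMSO ≤0.5%). Digitonin/EDTA lysates were assayed for menadione-dependent MTT-formazan formation using a G6P/G6PDH NADPH-generating mix with FAD at pH 7.4. The reaction ran 5 min, was stopped with dicoumarol, and read at A590. Degree of induction = (A test − blank)/(A control − blank). Ratios were read off the induction–concentration plot at the EROD test concentration.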

[2] = Cytotoxicity against mouse Hepa-1c1c7 cells after 48 hrs by MTT assay; assay type: cell-based; details: hepa-1c1c7, 48 h
Outline: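 Murine hepatoma cells in α-MEM with 10% heat- and charcoal-treated fetal calf serum, passages 6–17; MTT read-out as for the cancer lines but with 48 h compound exposure. Highest concentration tested 25 µM. IC50 from survival-versus-concentration curve; mean and SD, n = 3.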

CYP1A1 [3] = target: T1, CYP1A1 (Mus musculus, UniProt P00184); assay: Induction of CYP1A1 activity in mouse Hepa-1c1c7 cells assessed as induction ratio at 10 uM after 48 hrs by EROD assay relative to control; assay type: ADME, cell-based
T1 sequence (P00184 whole entry): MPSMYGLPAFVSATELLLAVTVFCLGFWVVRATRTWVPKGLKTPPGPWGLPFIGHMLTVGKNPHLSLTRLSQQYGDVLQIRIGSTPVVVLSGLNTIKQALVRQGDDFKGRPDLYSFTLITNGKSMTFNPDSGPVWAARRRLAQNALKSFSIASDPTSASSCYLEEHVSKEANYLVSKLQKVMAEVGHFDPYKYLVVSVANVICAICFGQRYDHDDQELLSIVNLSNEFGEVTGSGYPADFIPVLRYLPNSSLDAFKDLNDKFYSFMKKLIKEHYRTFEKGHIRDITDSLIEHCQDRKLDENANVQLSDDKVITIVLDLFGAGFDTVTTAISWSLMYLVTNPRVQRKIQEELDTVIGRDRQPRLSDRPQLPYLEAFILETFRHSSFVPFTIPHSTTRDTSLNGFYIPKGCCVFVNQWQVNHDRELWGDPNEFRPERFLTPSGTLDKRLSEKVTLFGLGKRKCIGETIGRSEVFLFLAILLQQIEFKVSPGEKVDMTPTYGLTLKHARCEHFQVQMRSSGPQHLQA
Outline: (§2)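 About 10,000 Hepa1c1c7 cells/well cultured 24 h, then compound (0.5% DMSO final) for 48 h, at roughly 4 × the concentration doubling NQO1 activity. After PBS wash, cells given 5 µM 7-ethoxyresorufin plus 2 mM salicylamide, 37 °C, 40 min; resorufin fluorescence ex 530/em 590 nm, corrected for compound fluorescence. Ratio = (treated − blank)/(DMSO control − blank); mean ± SD, n = 3.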

[4] = Ratio of induction of NQO1 activity to induction of CYP1 activity in mouse Hepa-1c1c7 cells at 5 nM after 48 hrs
CYP1A1 [5] = target: T1, CYP1A1; assay: Induction of CYP1A1 activity in mouse Hepa-1c1c7 cells assessed as induction ratio at 5 nM after 48 hrs by EROD assay relative to control; assay type: ADME, cell-based
Outline: (§3)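 Hepa1c1c7 cells were seeded at 10,000 per well and grown 24 h. They were then exposed 48 h to compound (final DMSO 0.5% v/v) at about 4 × the NQO1 CD. After a PBS wash, cells got 5 µM 7-ethoxyresorufin plus 2 mM salicylamide in medium, 37 °C, 40 min. Resorufin was read at ex 530/em 590 nm, corrected for compound fluorescence. Ratio = (F treated − blank)/(F DMSO control − blank); mean ± SD, n = 3.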

[6] = target: NAD(P)H dehydrogenase [quinone] 1 (Mus musculus) (UniProt Q64669); assay: Induction of NQO1 activity in mouse Hepa-1c1c7 cells assessed as induction ratio at 5 nM after 48 hrs by MTT assay relative to control; assay type: cell-based; outline: as §1
[7] = target: NAD(P)H dehydrogenase [quinone] 1 (Mus musculus) (UniProt Q64669); assay: Induction of NQO1 activity in mouse Hepa-1c1c7 cells assessed as induction ratio at 0.1 uM after 48 hrs by MTT assay relative to control; assay type: cell-based; outline: as §1
CYP1A1 [8] = target: T1, CYP1A1; assay: Induction of CYP1A1 activity in mouse Hepa-1c1c7 cells assessed as induction ratio at 0.1 uM after 48 hrs by EROD assay relative to control; assay type: ADME, cell-based; outline: as §2
HCT-116 [9] = assay: Cell cycle arrest in human HCT116 cells released from G2 block assessed as accumulation at G2/M phase at 15 uM after 24 hrs by flow cytometry; assay type: functional
MCF7 [10] = assay: Antiproliferative activity against human MCF7 cells after 72 hrs by MTT assay; assay type: functional, cell-based; details: MCF7, 72 h
Outline: (§4)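 Cells seeded at 10,000 (MCF7), 4000 (HCT116) or 5000 (CCL186) per well and grown 24 h; MCF7 and CCL186 in EMEM with pyruvate, glutamine, 10% FBS; HCT116 in McCoy's 5A with 10% FBS. Compounds from DMSO stocks (≤1% DMSO final), 72 h exposure; MTT 0.5 mg/ml for 3 h, formazan in DMSO read at 590 nm. IC50 from sigmoidal survival curve, three separate occasions.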

HCT-116 [11] = assay: Antiproliferative activity against human HCT116 cells after 72 hrs by MTT assay; assay type: functional, cell-based; details: HCT-116, 72 h; outline: as §4
HCT-116 [12] = assay: Cell cycle arrest in human HCT116 cells released from G2 block assessed as accumulation at S phase at 15 uM after 24 hrs by flow cytometry; assay type: functional
[13] = target: NAD(P)H dehydrogenase [quinone] 1 (Mus musculus) (UniProt Q64669); assay: Induction of NQO1 activity in mouse Hepa-1c1c7 cells assessed as induction ratio at 1 uM after 48 hrs by MTT assay relative to control; assay type: cell-based; outline: as §1
HCT-116 [14] = assay: Cell cycle arrest in human HCT116 cells released from G2 block assessed as accumulation at G1 phase at 15 uM after 24 hrs by flow cytometry; assay type: functional
MCF7 [15] = assay: Selectivity ratio of IC50 for human CCL186 cells to IC50 for human MCF7 cells
Outline: (§5)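 MTT assay. MCF7 and CCL186 cells were grown in EMEM/10% FBS, HCT116 in McCoy's 5A/10% FBS. Seeding was 10,000 (MCF7), 4000 (HCT116) and 5000 (CCL186) cells per well, 24 h. Compound exposure was 72 h, DMSO ≤1% final. MTT 0.5 mg/ml for 3 h, formazan dissolved in DMSO, A590. IC50 came from sigmoidal survival curves, with 3 separate occasions per concentration. Ratio = IC50 CCL186 / IC50 of the cancer line.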

[16] = Selectivity ratio of IC50 for human CCL186 cells to IC50 for human HCT116 cells; assay type: ADME, cell-based, HCT-116; details: CCL186 cells and HCT116 cells, read-out: Ratio IC50; outline: as §5
HCT-116 [17] = assay: Cell cycle arrest in human HCT116 cells released from G1 block assessed as accumulation at sub G1 phase at 15 uM after 24 hrs by flow cytometry; assay type: functional
HCT-116 [18] = assay: Cell cycle arrest in human HCT116 cells released from G1 block assessed as accumulation at G1 phase at 15 uM after 24 hrs by flow cytometry; assay type: functional
HCT-116 [19] = assay: Cell cycle arrest in human HCT116 cells released from G1 block assessed as accumulation at S phase at 15 uM after 24 hrs by flow cytometry; assay type: functional
[20] = Antiproliferative activity against human CCL186 cells after 72 hrs by MTT assay; assay type: cell-based; details: CCL186, 72 h; outline: as §4
HCT-116 [21] = assay: Cell cycle arrest in human HCT116 cells released from G2 block assessed as accumulation at sub G1 phase at 15 uM after 24 hrs by flow cytometry; assay type: functional
CYP1A1 [22] = target: T1, CYP1A1; assay: Induction of CYP1A1 activity in mouse Hepa-1c1c7 cells assessed as induction ratio at 1 uM after 48 hrs by EROD assay relative to control; assay type: ADME, cell-based; outline: as §2
HCT-116 [23] = assay: Cell cycle arrest in human HCT116 cells released from G1 block assessed as accumulation at G2/M phase at 15 uM after 24 hrs by flow cytometry; assay type: functional
[24] = target: NAD(P)H dehydrogenase [quinone] 1 (Mus musculus) (UniProt Q64669); assay: Induction of NQO1 activity in mouse Hepa-1c1c7 cells assessed as induction ratio at 7.5 uM after 48 hrs by MTT assay relative to control; assay type: cell-based; outline: as §1
CYP1A1 [25] = target: T1, CYP1A1; assay: Induction of CYP1A1 activity in mouse Hepa-1c1c7 cells assessed as induction ratio at 7.5 uM after 48 hrs by EROD assay relative to control; assay type: ADME, cell-based; outline: as §3

Ratio [1]: 4.24
fold induction at 48 h, 10 µM (CYP1A1 [3]): 1.21
Compound: O=C1Nc2ccccc2/C1=C\c1ccc(Cl)cc1Cl
IC50 [2]: 10.6 µM

Ratio [7]: 2.74
fold induction at 48 h, 0.1 µM (CYP1A1 [8]): 1.22
Compound: O=C1Nc2ccccc2/C1=C\c1ccc(C(F)(F)F)cc1
IC50 [2]: 12 µM

Ratio [1]: 3.92
fold induction at 48 h, 10 µM (CYP1A1 [3]): 1.08
Compound: O=C1Nc2ccccc2/C1=C\c1ccccn1
IC50 [2]: 19.9 µM

IC50 (MCF7 [10]): 8.2 µM
Ratio [24]: 3.34
IC50 (HCT-116 [11]): 3.7 µM
fold induction at 48 h, 7.5 µM (CYP1A1 [25]): 1.08
Compound: O=C1Nc2ccccc2/C1=C\c1cccc(Oc2ccccc2)c1
Activity (HCT-116 [9]): 21.09%
Activity (HCT-116 [12]): 13.1%
Activity (HCT-116 [14]): 63.51%
Ratio IC50 (MCF7 [15]): 3.4
selectivity ratio [16]: 1.5
Activity (HCT-116 [17]): 3.62%
Activity (HCT-116 [18]): 55.93%
Activity (HCT-116 [19]): 21.83%
IC50 [20]: 12.7 µM
Activity (HCT-116 [21]): 2.16%
Activity (HCT-116 [23]): 18.98%
IC50 [2]: 10.8 µM

Further lines, the molecule ahead of its results:

Compound: O=C1Nc2ccccc2/C1=C1\C(=O)Nc2cc(F)ccc21
Ratio [4]: 0.93
fold induction at 48 h, 0.005 µM (CYP1A1 [5]): 2.75
Ratio [6]: 2.56
IC50 [2]: > 25 µM

Compound: COc1ccc2c(c1)NC(=O)/C2=C/c1ccc(OC)c(O)c1
Activity (HCT-116 [9]): 43.57%
IC50 (MCF7 [10]): 7.8 µM
IC50 (HCT-116 [11]): 3.7 µM
Activity (HCT-116 [12]): 15.36%
Ratio [13]: 4.34
Activity (HCT-116 [14]): 26.01%
Ratio IC50 (MCF7 [15]): 3.1
selectivity ratio [16]: 1.4
Activity (HCT-116 [17]): 5.26%
Activity (HCT-116 [18]): 17.49%
Activity (HCT-116 [19]): 21.13%
IC50 [20]: 11.3 µM
Activity (HCT-116 [21]): 15.54%
fold induction at 48 h, 1 µM (CYP1A1 [22]): 1.05
Activity (HCT-116 [23]): 56.49%
IC50 [2]: 9.8 µM

Compound: O=C1Nc2cc(C(F)(F)F)ccc2/C1=C1\C(=O)Nc2ccc(Cl)cc21
Ratio [4]: 0.92
fold induction at 48 h, 0.005 µM (CYP1A1 [5]): 3.23
Ratio [6]: 2.96
IC50 [2]: 9.8 µM

Compound: O=C1Nc2ccccc2/C1=C1\C(=O)Nc2ccccc21 [ISOINDIGO]
Ratio [7]: 2.8
IC50 [2]: > 25 µM
fold induction at 48 h, 0.1 µM (CYP1A1 [8]): 1.44
